Results taken from ChEMBL document CHEMBL4033712, “Synthesis and biological evaluation of new C-12(α/β)-(N-) sulfamoyl-phenylamino-14-deoxy-andrographolide derivatives as potent anti-cancer agents” (Bioorg Med Chem Lett, 2017).

How the values were obtained:
Format in all cases: functional
LOX IMVI = assay: Growth inhibition of human LOXIMVI cells incubated for 48 hrs by sulforhodamine B assay
Method in brief: (§1)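 NCI-60 five-dose screen at 0.01, 0.1, 1, 10 and 100 µM, 48 h incubation, sulforhodamine B end point. GI50 (50% decrease in net growth), TGI (total growth inhibition) and LC50 (net 50% loss of initial cells) taken from log concentration versus % growth inhibition curves.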

786-0 = assay: Growth inhibition of human 786-0 cells incubated for 48 hrs by sulforhodamine B assay; conditions: 786-0, 48 h; method in brief: as §1
SK-MEL-28 = assay: Growth inhibition of human SK-MEL-28 cells incubated for 48 hrs by sulforhodamine B assay; conditions: SK-MEL-28, 48 h
Method in brief: (§2)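 NCI 60 human tumour cell line panel, five-dose study at 0.01, 0.1, 1, 10 and 100 µM, 48 h incubation. Sulforhodamine B protein-binding dye end point. GI50 (50% decrease in net cell growth), TGI (total growth inhibition) and LC50 (net 50% loss of initial cells) read from log concentration versus % growth inhibition curves.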

T47D = assay: Growth inhibition of human T47D cells incubated for 48 hrs by sulforhodamine B assay; method in brief: as §2
M14 = assay: Growth inhibition of human M14 cells incubated for 48 hrs by sulforhodamine B assay; conditions: M14, 48 h; method in brief: as §1
HCT-116 = assay: Growth inhibition of human HCT116 cells incubated for 48 hrs by sulforhodamine B assay; conditions: HCT-116, 48 h; method in brief: as §1
OVCAR-3 = assay: Growth inhibition of human OVCAR3 cells incubated for 48 hrs by sulforhodamine B assay; conditions: OVCAR-3, 48 h; method in brief: as §1
NCI-H322M = assay: Growth inhibition of human NCI-H322M cells incubated for 48 hrs by sulforhodamine B assay; method in brief: as §1
HT-29 = assay: Growth inhibition of human HT-29 cells incubated for 48 hrs by sulforhodamine B assay; conditions: HT-29, 48 h; method in brief: as §1
COLO 205 = assay: Growth inhibition of human COLO205 cells incubated for 48 hrs by sulforhodamine B assay; conditions: COLO 205, 48 h; method in brief: as §1
MCF7 = assay: Growth inhibition of human MCF7 cells incubated for 48 hrs by sulforhodamine B assay; conditions: MCF7, 48 h; method in brief: as §1
OVCAR-8 = assay: Growth inhibition of human OVCAR8 cells incubated for 48 hrs by sulforhodamine B assay; conditions: OVCAR-8, 48 h; method in brief: as §1
RXF 393 = assay: Growth inhibition of human RXF393 cells incubated for 48 hrs by sulforhodamine B assay; conditions: RXF 393, 48 h; method in brief: as §2
SK-MEL-2 = assay: Growth inhibition of human SK-MEL-2 cells incubated for 48 hrs by sulforhodamine B assay; conditions: SK-MEL-2, 48 h; method in brief: as §2
SNB-19 [1] = assay: Anticancer activity against human SNB19 cells assessed as cell growth at 10 uM after 48 hrs by sulforhodamine B assay relative to control; conditions: SNB-19, 48 h, read-out: Activity
Method in brief: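 Single-dose NCI-60 panel screen: compound added at 10 µM and the culture incubated 48 h. The end point was read by protein staining with sulforhodamine B. The value is percent growth of treated cells relative to untreated control cells, reported as a mean graph across the panel.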

Hs-578T = assay: Growth inhibition of human Hs 578T cells incubated for 48 hrs by sulforhodamine B assay; method in brief: as §1
K562 = assay: Growth inhibition of human K562 cells incubated for 48 hrs by sulforhodamine B assay; conditions: K562, 48 h; method in brief: as §1
SNB-75 = assay: Growth inhibition of human SNB75 cells incubated for 48 hrs by sulforhodamine B assay; conditions: SNB-75, 48 h; method in brief: as §2
OVCAR-5 = assay: Growth inhibition of human OVCAR5 cells incubated for 48 hrs by sulforhodamine B assay; conditions: OVCAR-5, 48 h; method in brief: as §1
SNB-19 [2] = assay: Growth inhibition of human SNB19 cells incubated for 48 hrs by sulforhodamine B assay; conditions: SNB-19, 48 h; method in brief: as §2
HCC 2998 = assay: Growth inhibition of human HCC2998 cells incubated for 48 hrs by sulforhodamine B assay; conditions: HCC 2998, 48 h; method in brief: as §1
ACHN = assay: Growth inhibition of human ACHN cells incubated for 48 hrs by sulforhodamine B assay; method in brief: as §1
SK-MEL-5 = assay: Growth inhibition of human SK-MEL-5 cells incubated for 48 hrs by sulforhodamine B assay; conditions: SK-MEL-5, 48 h; method in brief: as §2
NCI-H522 = assay: Growth inhibition of human NCI-H522 cells incubated for 48 hrs by sulforhodamine B assay; conditions: NCI-H522, 48 h; method in brief: as §1
OVCAR-4 = assay: Growth inhibition of human OVCAR4 cells incubated for 48 hrs by sulforhodamine B assay; conditions: OVCAR-4, 48 h; method in brief: as §1
A498 = assay: Growth inhibition of human A498 cells incubated for 48 hrs by sulforhodamine B assay; conditions: A498, 48 h; method in brief: as §1
U-251 = assay: Growth inhibition of human U251 cells incubated for 48 hrs by sulforhodamine B assay; conditions: U-251, 48 h; method in brief: as §2
SF-268 = assay: Growth inhibition of human SF268 cells incubated for 48 hrs by sulforhodamine B assay; conditions: SF-268, 48 h; method in brief: as §2
BT-549 = assay: Growth inhibition of human BT549 cells incubated for 48 hrs by sulforhodamine B assay; conditions: BT-549, 48 h; method in brief: as §1
[3] = read-out: LC50 (the source's name)

`C=C1CC[C@@H]2[C@](C)(COC(C)=O)[C@H](OC(C)=O)CC[C@@]2(C)[C@H]1CC(Nc1ccc(S(=O)(=O)Nc2ccc(Cl)nn2)cc1)C1=CCOC1=O` (some centres not stated) was tested, and the GI50 (LOX IMVI) was 0.29 µM, the TGI (LOX IMVI) was 1.19 µM and the CC50 (LOX IMVI; [3]) was 4.17 µM. For the same molecule, the GI50 (786-0) was 1.69 µM, the LC50 (concentration giving net 50% loss of initial cells) (786-0) was 5.83 µM and the TGI (786-0) was 3.14 µM. It also gave a GI50 (SK-MEL-28) of 1.68 µM, an LC50 (50% net cell kill) (SK-MEL-28) of 7.13 µM and a TGI (SK-MEL-28) of 3.46 µM. The GI50 (T47D) was 1.51 µM, the TGI (T47D) was 4.25 µM and the CC50 (T47D; [3]) was over 100 µM. The GI50 (M14) was 1.45 µM, the TGI (M14) was 3.41 µM and the CC50 (M14; [3]) was 8.04 µM. The GI50 (HCT-116) was 1.08 µM, the TGI (HCT-116) was 2.32 µM and the CC50 (HCT-116; [3]) was 4.96 µM. For the same molecule, the GI50 (OVCAR-3) was 1.22 µM, the TGI (OVCAR-3) was 2.51 µM and the CC50 (OVCAR-3; [3]) was 5.18 µM. It also gave a GI50 (NCI-H322M) of 2.97 µM, a TGI (NCI-H322M) of 11.6 µM and a CC50 (NCI-H322M; [3]) of 36.1 µM. The GI50 (HT-29) was 1.18 µM, the TGI (HT-29) was 2.68 µM and the GI50 (COLO 205) was 1.46 µM. It also gave a TGI (COLO 205) of 3.16 µM, a CC50 (COLO 205; [3]) of 6.86 µM and a GI50 (MCF7) of 0.78 µM. The TGI (MCF7) was 2.9 µM, the GI50 (OVCAR-8) was 1.35 µM and the TGI (OVCAR-8) was 3.43 µM. The GI50 (RXF 393) was 1.77 µM, the TGI (RXF 393) was 3.29 µM and the CC50 (RXF 393; [3]) was 6.14 µM. It also gave a GI50 (SK-MEL-2) of 1.77 µM, a TGI (SK-MEL-2) of 3.99 µM and a CC50 (SK-MEL-2; [3]) of 8.97 µM. It also gave a growth at 10 µM (SNB-19 [1]) of 76%, a GI50 (Hs-578T) of 6.17 µM and an LC50 (Hs-578T) of over 100 µM. For the same molecule, the TGI (Hs-578T) was over 100 µM, the GI50 (K562) was 0.52 µM and the TGI (K562) was 5.19 µM. It also gave a CC50 (K562; [3]) of over 100 µM, a GI50 (SNB-75) of 1.44 µM and a TGI (SNB-75) of 5.9 µM. It also gave a CC50 (SNB-75; [3]) of 24.3 µM, a GI50 (OVCAR-5) of 2.01 µM and an LC50 (concentration causing net 50% loss of initial cells) (OVCAR-5) of 8.63 µM. For the same molecule, the TGI (OVCAR-5) was 4.16 µM, the GI50 (SNB-19 [2]) was 1.91 µM and the TGI (SNB-19 [2]) was 3.91 µM. For the same molecule, the CC50 (SNB-19 [2]; [3]) was 8 µM, the GI50 (HCC 2998) was 1.84 µM and the TGI (HCC 2998) was 3.86 µM. The CC50 (HCC 2998; [3]) was 8.08 µM, the GI50 (ACHN) was 1.68 µM and the TGI (ACHN) was 3.32 µM. The CC50 (ACHN; [3]) was 6.57 µM, the GI50 (SK-MEL-5) was 1.6 µM and the TGI (SK-MEL-5) was 3.13 µM. The CC50 (SK-MEL-5; [3]) was 6.13 µM, the GI50 (NCI-H522) was 0.75 µM and the TGI (NCI-H522) was 2.1 µM. It also gave a CC50 (NCI-H522; [3]) of 4.82 µM, a GI50 (OVCAR-4) of 1.47 µM and an LC50 (OVCAR-4) of 6.82 µM. For the same molecule, the TGI (OVCAR-4) was 3.17 µM, the GI50 (A498) was 1.4 µM and the LC50 (concentration giving net 50% loss of initial cells) (A498) was 15.6 µM. The TGI (A498) was 4.26 µM, the GI50 (U-251) was 1.68 µM and the TGI (U-251) was 3.05 µM. The CC50 (U-251; [3]) was 5.52 µM, the GI50 (SF-268) was 1.8 µM and the TGI (SF-268) was 3.67 µM. The CC50 (SF-268; [3]) was 7.51 µM, the GI50 (BT-549) was 1.58 µM and the TGI (BT-549) was 3.14 µM. For the same molecule, the CC50 (BT-549; [3]) was 6.28 µM.
